Measured values taken from ChEMBL document CHEMBL2321766, “Optimization of a Novel Series of TRPV4 Antagonists with In Vivo Activity in a Model of Pulmonary Edema” (ACS Med Chem Lett, 2013).
The source made the active and inactive calls. The calls are words filed in the database; no cut-off is given here.

Columns and labels:
[1] = biological target: T1, Transient receptor potential cation channel subfamily V member 4 (Homo sapiens, UniProt Q9HBA0); test: Antagonist activity at human recombinant TRPV4 expressed in BacMam virus infected HEK MSRII cells assessed as inhibition of GSK634775-induced calcium […] treated 10 mins prior to TRPV4 agonist, GSK634775 by FLIPR assay
T1 sequence (Q9HBA0 whole entry): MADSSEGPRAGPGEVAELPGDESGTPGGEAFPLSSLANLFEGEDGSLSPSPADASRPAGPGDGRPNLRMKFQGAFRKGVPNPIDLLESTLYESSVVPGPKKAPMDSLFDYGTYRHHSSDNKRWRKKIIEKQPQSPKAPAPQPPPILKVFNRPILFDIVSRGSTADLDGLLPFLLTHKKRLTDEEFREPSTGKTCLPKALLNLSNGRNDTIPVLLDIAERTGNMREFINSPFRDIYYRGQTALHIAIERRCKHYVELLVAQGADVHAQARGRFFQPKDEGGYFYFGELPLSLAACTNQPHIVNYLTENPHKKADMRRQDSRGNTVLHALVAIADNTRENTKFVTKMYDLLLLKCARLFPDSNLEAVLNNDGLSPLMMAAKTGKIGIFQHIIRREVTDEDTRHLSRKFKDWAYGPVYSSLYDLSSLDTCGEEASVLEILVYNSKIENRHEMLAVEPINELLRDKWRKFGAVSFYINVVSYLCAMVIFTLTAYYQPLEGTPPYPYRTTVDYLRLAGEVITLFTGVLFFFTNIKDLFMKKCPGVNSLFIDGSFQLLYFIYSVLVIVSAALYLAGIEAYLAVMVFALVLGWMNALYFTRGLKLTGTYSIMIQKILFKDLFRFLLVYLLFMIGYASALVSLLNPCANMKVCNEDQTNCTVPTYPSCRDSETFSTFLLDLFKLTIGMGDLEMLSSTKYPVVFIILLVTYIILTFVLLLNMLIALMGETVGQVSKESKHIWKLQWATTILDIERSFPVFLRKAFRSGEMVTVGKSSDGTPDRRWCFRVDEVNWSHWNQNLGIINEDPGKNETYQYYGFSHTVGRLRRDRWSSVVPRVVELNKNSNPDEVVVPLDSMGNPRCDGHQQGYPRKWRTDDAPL

[2] = Oral bioavailability in Sprague-Dawley rat at 2 mg/kg by HPLC-MS/MS analysis; type: ADME, organism-based; details: in vivo
[3] = Clearance in Sprague-Dawley rat plasma at 1 mg/kg, iv by HPLC-MS/MS analysis; type: ADME, organism-based; parameters: dose 1 mg/kg, route intravenous
[4] = (§1) Half life in Sprague-Dawley rat plasma at 2 mg/kg, po by HPLC-MS/MS analysis; type: ADME, organism-based; parameters: dose 2 mg/kg, route oral; details: Sprague-Dawley, plasma
[5] = tested on: Rattus norvegicus; test: Decrease in lung/body weight ratio in GSK1016790A-induced Sprague-Dawley rat pulmonary edema model at 3 mg/kg, iv administered 30 mins prior to GSK-1016790A injection; type: functional, organism-based; parameters: dose 3 mg/kg
Procedure, shortened: (§2)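 Rats given vehicle, 3 or 10 mg/kg iv 30 min before iv challenge with the TRPV4 agonist GSK1016790A at rising doses. Mean arterial pressure recorded during pretreatment and after agonist. Pulmonary edema scored as wet lung weight/body weight ratio, compared with vehicle-treated rats. Plasma drug levels measured at both doses.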

[6] = biological target: Voltage-dependent L-type calcium channel subunit alpha-1C (Homo sapiens, UniProt Q13936); test: Inhibition of human Cav1.2 expressed in HEK293 cells assessed as decrease in calcium […] at >10 uM by FLIPR analysis; type: cell-based
[7] = biological target: Transient receptor potential cation channel subfamily V member 4 (Rattus norvegicus) (UniProt Q9ERZ8); test: Agonist activity at rat TRPV4
Sequence of Transient receptor potential cation channel subfamily V member 4 (Rattus norvegicus) (Q9ERZ8 whole entry): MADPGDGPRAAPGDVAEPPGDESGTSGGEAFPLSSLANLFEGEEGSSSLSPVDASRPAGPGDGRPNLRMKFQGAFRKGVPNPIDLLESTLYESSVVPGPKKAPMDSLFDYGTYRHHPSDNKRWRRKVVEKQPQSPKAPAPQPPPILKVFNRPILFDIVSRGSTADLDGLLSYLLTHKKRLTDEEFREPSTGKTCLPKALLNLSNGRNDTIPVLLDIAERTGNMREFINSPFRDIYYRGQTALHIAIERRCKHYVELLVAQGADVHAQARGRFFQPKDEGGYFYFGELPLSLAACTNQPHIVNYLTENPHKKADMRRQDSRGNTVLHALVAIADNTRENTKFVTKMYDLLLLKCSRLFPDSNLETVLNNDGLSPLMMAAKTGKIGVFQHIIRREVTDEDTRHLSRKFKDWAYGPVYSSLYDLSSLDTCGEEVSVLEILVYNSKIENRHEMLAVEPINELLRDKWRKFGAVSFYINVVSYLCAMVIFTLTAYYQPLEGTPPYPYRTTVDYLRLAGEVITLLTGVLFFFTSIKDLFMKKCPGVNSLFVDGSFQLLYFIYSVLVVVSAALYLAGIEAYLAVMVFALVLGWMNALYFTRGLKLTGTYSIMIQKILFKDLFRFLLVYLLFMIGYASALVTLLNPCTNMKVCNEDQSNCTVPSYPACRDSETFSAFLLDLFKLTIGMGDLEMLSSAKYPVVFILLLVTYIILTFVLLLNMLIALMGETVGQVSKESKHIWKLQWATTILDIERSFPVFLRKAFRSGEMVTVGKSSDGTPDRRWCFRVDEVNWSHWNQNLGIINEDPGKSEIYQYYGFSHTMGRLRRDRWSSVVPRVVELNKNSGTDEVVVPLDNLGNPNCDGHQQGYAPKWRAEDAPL

[8] = tested on: Plasma; test: Fraction unbound in human plasma; type: ADME, cell-free
[9] = biological target: T1, Transient receptor potential cation channel subfamily V member 4; test: Agonist activity at human TRPV4
[10] = tested on: Rattus norvegicus; test: Reduction of GSK-1016790A-induced decrease in mean arterial pressure in iv dosed Sprague-Dawley rat administered 30 mins prior to GSK-1016790A injection; type: functional, organism-based; details: Artery
Procedure, shortened: as §2

[11] = tested on: Rattus norvegicus; test: Decrease in lung/body weight ratio in GSK1016790A-induced Sprague-Dawley rat pulmonary edema model at 10 mg/kg, iv administered 30 mins prior to GSK-1016790A injection; type: functional, organism-based; parameters: dose 10 mg/kg
Procedure, shortened: as §2

[12] = biological target: Potassium voltage-gated channel subfamily A member 5 (Homo sapiens) (UniProt P22460); test: Inhibition of human Kv1.5 expressed in CHO cells assessed as decrease in channel current at > 10 uM by patch clamp analysis; type: cell-based
Sequence of Potassium voltage-gated channel subfamily A member 5 (Homo sapiens) (P22460 whole entry): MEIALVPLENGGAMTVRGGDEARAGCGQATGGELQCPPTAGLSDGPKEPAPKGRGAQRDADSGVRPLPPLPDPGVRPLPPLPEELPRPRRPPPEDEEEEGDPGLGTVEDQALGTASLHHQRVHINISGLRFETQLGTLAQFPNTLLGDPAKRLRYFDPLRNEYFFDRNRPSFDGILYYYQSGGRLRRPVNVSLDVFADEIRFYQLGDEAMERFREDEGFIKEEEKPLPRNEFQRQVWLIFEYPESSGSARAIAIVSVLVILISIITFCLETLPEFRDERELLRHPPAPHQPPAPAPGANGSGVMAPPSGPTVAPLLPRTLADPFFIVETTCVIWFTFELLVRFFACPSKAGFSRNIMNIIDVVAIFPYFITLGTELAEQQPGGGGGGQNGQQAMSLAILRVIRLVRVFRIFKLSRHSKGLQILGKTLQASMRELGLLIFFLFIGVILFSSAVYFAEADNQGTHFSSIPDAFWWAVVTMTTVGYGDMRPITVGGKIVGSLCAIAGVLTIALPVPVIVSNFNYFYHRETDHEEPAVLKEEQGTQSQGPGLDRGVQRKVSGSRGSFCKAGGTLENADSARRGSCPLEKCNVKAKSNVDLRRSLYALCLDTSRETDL

[13] = tested on: Plasma; test: Fraction unbound in rat plasma; type: ADME, cell-free
[14] = tested on: Rattus norvegicus; test: Effect on mean arterial pressure in Sprague-Dawley rat at 3 to 10 mg/kg, iv; type: ADME, organism-based, Artery; parameters: dose 3-10 mg/kg, route intravenous; details: in vivo
Procedure, shortened: as §2

[15] = biological target: Transient receptor potential cation channel subfamily V member 4 (Rattus norvegicus, UniProt Q9ERZ8); test: Antagonist activity at rat TRPV4
Sequence of Transient receptor potential cation channel subfamily V member 4 (Rattus norvegicus, UniProt Q9ERZ8) (Q9ERZ8 whole entry): as the sequence (Q9ERZ8 whole entry) above

[16] = biological target: Sodium channel protein type 5 subunit alpha (Homo sapiens, UniProt Q14524); test: Inhibition of human Nav1.5 expressed in HEK293 cells at >10 uM; type: cell-based
Sequence of Sodium channel protein type 5 subunit alpha (Q14524 whole entry): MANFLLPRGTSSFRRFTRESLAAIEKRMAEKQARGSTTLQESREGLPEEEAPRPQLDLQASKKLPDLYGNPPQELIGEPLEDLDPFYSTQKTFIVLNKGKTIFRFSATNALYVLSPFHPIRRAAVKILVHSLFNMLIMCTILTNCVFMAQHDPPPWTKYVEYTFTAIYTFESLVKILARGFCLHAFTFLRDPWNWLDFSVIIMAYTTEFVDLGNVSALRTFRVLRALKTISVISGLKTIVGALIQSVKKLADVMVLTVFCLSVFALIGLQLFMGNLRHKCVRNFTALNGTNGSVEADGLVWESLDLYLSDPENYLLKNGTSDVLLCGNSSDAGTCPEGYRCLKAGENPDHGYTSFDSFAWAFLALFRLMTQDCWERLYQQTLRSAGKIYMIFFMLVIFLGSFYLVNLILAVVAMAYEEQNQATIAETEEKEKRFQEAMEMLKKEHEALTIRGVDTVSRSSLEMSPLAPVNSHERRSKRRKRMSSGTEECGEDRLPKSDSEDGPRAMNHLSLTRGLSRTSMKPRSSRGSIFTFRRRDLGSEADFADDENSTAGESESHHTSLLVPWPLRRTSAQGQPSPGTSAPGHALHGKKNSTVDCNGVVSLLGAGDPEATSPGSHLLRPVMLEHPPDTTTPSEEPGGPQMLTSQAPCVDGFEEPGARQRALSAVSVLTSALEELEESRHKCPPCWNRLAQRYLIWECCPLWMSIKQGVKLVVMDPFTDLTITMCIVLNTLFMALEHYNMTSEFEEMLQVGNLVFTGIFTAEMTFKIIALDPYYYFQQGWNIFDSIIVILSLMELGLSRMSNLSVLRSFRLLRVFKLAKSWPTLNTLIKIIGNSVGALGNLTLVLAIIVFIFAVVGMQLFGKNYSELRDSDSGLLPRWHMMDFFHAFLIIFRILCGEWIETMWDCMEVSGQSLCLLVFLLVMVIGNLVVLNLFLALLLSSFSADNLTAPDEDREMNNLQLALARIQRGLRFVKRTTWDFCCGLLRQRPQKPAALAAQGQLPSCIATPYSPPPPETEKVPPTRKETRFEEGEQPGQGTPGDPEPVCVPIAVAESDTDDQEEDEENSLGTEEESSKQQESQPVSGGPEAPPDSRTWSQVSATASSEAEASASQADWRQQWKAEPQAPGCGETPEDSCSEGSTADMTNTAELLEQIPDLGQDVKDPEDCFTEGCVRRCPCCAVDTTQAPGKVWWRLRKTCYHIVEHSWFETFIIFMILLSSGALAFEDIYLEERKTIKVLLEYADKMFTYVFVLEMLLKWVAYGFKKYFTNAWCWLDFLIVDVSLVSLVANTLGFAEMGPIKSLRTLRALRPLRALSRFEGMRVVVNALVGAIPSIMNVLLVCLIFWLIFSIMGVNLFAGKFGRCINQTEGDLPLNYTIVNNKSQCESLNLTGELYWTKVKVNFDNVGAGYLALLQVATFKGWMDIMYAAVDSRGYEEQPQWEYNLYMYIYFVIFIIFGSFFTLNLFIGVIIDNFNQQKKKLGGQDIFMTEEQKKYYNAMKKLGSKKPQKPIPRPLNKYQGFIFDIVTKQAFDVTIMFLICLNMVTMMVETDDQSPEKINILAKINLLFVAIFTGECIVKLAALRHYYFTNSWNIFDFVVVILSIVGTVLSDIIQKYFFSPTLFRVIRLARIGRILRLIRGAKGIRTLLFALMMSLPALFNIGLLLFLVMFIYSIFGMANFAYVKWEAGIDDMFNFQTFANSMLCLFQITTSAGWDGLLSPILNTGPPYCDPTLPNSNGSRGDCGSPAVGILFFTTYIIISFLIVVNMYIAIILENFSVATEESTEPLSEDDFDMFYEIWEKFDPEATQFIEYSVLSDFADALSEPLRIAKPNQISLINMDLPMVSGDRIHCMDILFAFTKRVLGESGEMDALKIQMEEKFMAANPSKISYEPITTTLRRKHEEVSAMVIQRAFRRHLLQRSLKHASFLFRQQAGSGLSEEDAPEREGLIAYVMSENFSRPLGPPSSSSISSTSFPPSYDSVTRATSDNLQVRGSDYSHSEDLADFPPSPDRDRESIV

[17] = tested on: Plasma; test: as §1; type: ADME, organism-based; parameters: dose 2 mg/kg, route oral; details: in vivo, BLD = below limit of detection
[18] = tested on: Plasma; test: Stability of the compound in Sprague-Dawley rat plasma at 1 mg/kg, iv by HPLC-MS/MS analysis; type: ADME, organism-based; parameters: dose 1 mg/kg, route intravenous; details: in vivo

CC(C)Nc1nc2c(C(=O)N(C)C)c(Cl)c(Cl)cc2n1CC1CCN(c2ccccc2)CC1
IC50 [1]: 5010 nM

Cc1ccc(N2CCC(n3c(NC(C)C)nc4c(C(=O)N(C)C)c(Cl)c(Cl)cc43)CC2)cc1
bioavailability [2]: 38%
IC50 [1]: 126 nM
clearance [3]: 18 mL/min/kg
half-life [4]: 1.6 h

CC(C)Nc1nc2c(C(=O)N(C)C)c(Cl)c(Cl)cc2n1C1CCN(c2ccc(OC(C)C)cc2)CC1
bioavailability [2]: 36%
IC50 [1]: 12.6 nM
clearance [3]: 46 mL/min/kg
half-life [4]: 2.1 h

CC(C)Nc1nc2c(C(=O)N(C)C)c(Cl)c(Cl)cc2n1-c1ccc(N2CCCCC2)cc1
IC50 [1]: 631 nM

CC(C)Nc1nc2c(C(=O)N(C)C)c(Cl)c(Cl)cc2n1C1CCN(C(=O)Nc2ccccc2)CC1
IC50 [1]: 2510 nM

CC(C)Nc1nc2c(C(=O)N(C)C)c(Cl)c(Cl)cc2n1C1CCN(C(=O)c2ccc(C(C)(C)C)cc2)CC1
IC50 [1]: 1260 nM

CC(C)Nc1nc2c(C(=O)N(C)C)c(Cl)c(Cl)cc2n1C1CCN(c2ccc(C(C)(C)C(=O)O)cc2)CC1
IC50 [1]: > 10000 nM

CC(C)Nc1nc2c(C(=O)N(C)C)c(Cl)c(Cl)cc2n1C1CCN(Cc2ccccc2)CC1
IC50 [1]: 1000 nM

CC(C)Nc1nc2c(C(=O)N(C)C)c(Cl)c(Cl)cc2n1C1CCN(c2ccc(C3CCCCC3)cc2)CC1
bioavailability [2]: 7%
IC50 [1]: 31.6 nM
clearance [3]: 9.3 mL/min/kg
half-life [4]: 2.8 h

CC(C)Nc1nc2c(C(=O)N(C)C)c(Cl)c(Cl)cc2n1C1CCN(c2ccc(C(C)(C)C)cc2)CC1
bioavailability [2]: 39%
IC50 [1]: 50.1 nM
clearance [3]: 34 mL/min/kg
half-life [4]: 3.7 h

CC(C)Nc1nc2c(C(=O)N(C)C)c(Cl)c(Cl)cc2n1C1CCN(c2ccc(C(C)(C)C#N)cc2)CC1
Activity [5]: inactive
inhibition (INH) [6]: Not Active
Activity [7]: inactive
bioavailability [2]: 31%
Cp(f) [8]: 4.4%
IC50 [1]: 31.6 nM
clearance [3]: 13 mL/min/kg
Activity [9]: inactive
Activity [10]: Dose-dependent effect
half-life [4]: 1.6 h
Activity [11]: Active
inhibition [12]: inactive
Cp(f) [13]: 3.3%
Activity [14]: Non-toxic
IC50 [15]: 32 nM
inhibition (INH) [16]: Not Active

CC(C)Nc1nc2c(C(=O)N(C)C)c(Cl)c(Cl)cc2n1C1CCN(S(=O)(=O)c2ccc(Cl)cc2)CC1
IC50 [1]: 3980 nM

CC(C)Nc1nc2c(C(=O)N(C)C)c(Cl)c(Cl)cc2n1C1CCN(c2ccccc2)CC1
IC50 [1]: 200 nM

COC(=O)C(C)(C)c1ccc(N2CCC(n3c(NC(C)C)nc4c(C(=O)N(C)C)c(Cl)c(Cl)cc43)CC2)cc1
IC50 [1]: 15.8 nM
t1/2 [17]: BLD
Stability [18]: Unstable

CC(C)Nc1nc2c(C(=O)N(C)C)c(Cl)c(Cl)cc2n1C1CCN(c2ccc(C3(C#N)CCOCC3)cc2)CC1
bioavailability [2]: 22%
IC50 [1]: 3.2 nM
clearance [3]: 25 mL/min/kg
half-life [4]: 2.1 h

Cc1cccc(N2CCC(n3c(NC(C)C)nc4c(C(=O)N(C)C)c(Cl)c(Cl)cc43)CC2)c1
bioavailability [2]: 76%
IC50 [1]: 126 nM
clearance [3]: 12 mL/min/kg
half-life [4]: 3.2 h
